From ChEMBL document CHEMBL3603830, “Synthesis and structure-activity relationship of uracil nucleotide derivatives towards the identification of human P2Y6 receptor antagonists” (Bioorg Med Chem, 2015)
Activity calls are given as the source filed them. No cut-off for these calls is given here.

Key:
P2Y purinoceptor 6 [1] = target: T1, P2Y purinoceptor 6 (Homo sapiens, UniProt Q15077); assay: Agonist activity at human recombinant P2Y6 receptor expressed in human 1321N1 cells assessed as increase in intracellular calcium level at >100 uM by fluo-4 dye-based spectrofluorometric analysis; type: functional, cell-based
In short: (§1)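 1321N1 cells stably expressing recombinant hP2Y6-R were trypsin/EDTA-detached, loaded with 1 µM Fluo-4/AM in HBSS (Ca2+/Mg2+) for 25 min at 37 °C, then held 25 min at 37 °C for de-esterification. Stirred cuvette suspension read at ex 488/em 520 nm after compound addition, with UDP as control. Fmax/Fmin set with 0.1% Triton X-100 then 50 mM EDTA; [Ca2+] = Kd(F−Fmin)/(Fmax−F).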

P2Y purinoceptor 6 [2] = target: T1, P2Y purinoceptor 6; assay: Antagonist activity at human recombinant P2Y6 receptor expressed in human 1321N1 cells assessed as inhibition of UDP-induced increase in intracellular calcium level at 30 uM incubated for 2 mins prior to UDP induction by fluo-4 dye-based spectrofluorometric analysis; type: functional, cell-based
In short: (§2)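 hP2Y6-R-expressing 1321N1 cells, Fluo-4/AM-loaded (1 µM, 25 min, 37 °C, then 25 min de-esterification) in HBSS with Ca2+/Mg2+, stirred in a cuvette with fluorescence at 488/520 nm. Analogue given 2 min before 1 µM UDP stimulation. Calcium calculated from Triton X-100/EDTA calibration. Two experiments in duplicate, mean ± SEM; one-way ANOVA against vehicle control.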

P2Y purinoceptor 6 [3] = target: T1, P2Y purinoceptor 6; assay: Agonist activity at human recombinant P2Y6 receptor expressed in human 1321N1 cells assessed as increase in intracellular calcium level by fluo-4 dye-based spectrofluorometric analysis; type: functional, cell-based; in short: as §1
P2Y purinoceptor 6 [4] = target: T1, P2Y purinoceptor 6; assay: Antagonist activity at human recombinant P2Y6 receptor expressed in human 1321N1 cells assessed as inhibition of UDP-induced increase in intracellular calcium level at 100 uM incubated for 2 mins prior to UDP induction by fluo-4 dye-based spectrofluorometric analysis; type: functional, cell-based; in short: as §2
[5] = target: T2, NPP3 (ectonucleotide pyrophosphatase/phosphodiesterase family member 3) (Homo sapiens, UniProt O14638); assay: Drug metabolism assessed as human NPP3-mediated compound hydrolysis at 100 uM after 3 hrs by HPLC analysis relative to UDP-treated control; type: ADME; conditions: human NPP3 enzyme, read-out: Drug metabolism
T2 sequence (O14638 whole entry): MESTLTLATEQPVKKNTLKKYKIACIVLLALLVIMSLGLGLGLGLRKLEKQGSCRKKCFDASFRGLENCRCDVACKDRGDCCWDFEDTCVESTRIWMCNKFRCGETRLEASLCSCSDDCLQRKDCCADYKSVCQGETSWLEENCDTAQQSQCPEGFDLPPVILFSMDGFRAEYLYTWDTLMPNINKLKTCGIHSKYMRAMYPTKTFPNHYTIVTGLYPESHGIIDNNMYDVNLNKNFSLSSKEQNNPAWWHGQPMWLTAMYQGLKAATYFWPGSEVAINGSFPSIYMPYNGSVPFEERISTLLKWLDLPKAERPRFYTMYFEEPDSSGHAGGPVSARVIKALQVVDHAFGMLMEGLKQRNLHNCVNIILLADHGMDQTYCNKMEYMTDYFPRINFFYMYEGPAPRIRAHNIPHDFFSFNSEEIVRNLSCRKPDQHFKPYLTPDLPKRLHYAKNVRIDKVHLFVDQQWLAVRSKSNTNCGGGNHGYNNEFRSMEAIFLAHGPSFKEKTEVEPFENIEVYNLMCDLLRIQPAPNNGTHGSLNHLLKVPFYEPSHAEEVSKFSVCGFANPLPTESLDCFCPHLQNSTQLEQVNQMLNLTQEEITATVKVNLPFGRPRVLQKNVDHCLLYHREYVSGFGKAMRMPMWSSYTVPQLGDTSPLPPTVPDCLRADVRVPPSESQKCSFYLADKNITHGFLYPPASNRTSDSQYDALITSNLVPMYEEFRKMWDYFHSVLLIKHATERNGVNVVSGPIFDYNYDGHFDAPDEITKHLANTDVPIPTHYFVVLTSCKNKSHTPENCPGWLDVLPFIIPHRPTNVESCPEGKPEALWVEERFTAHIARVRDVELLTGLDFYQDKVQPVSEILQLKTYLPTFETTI
In short: (§3)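 Compound at 100 µM incubated at 37 °C with hNPP1 for 2 h or hNPP3 for 3 h, in buffer of 1 mM CaCl2, 200 mM NaCl, 10 mM KCl and 100 mM Tris, pH 8.5. Quenched with perchloric acid, neutralized to pH 7 with KOH, then C18 HPLC with isocratic TEAA (pH 7)/CH3CN. Degradation taken from the nucleoside monophosphate peak area minus control, relative to 100% UDP hydrolysis.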

P2Y purinoceptor 6 [6] = target: T1, P2Y purinoceptor 6; assay: Agonist activity at human recombinant P2Y6 receptor expressed in human 1321N1 cells assessed as induction of calcium release at 100 uM by fluo-4 dye-based spectrofluorometric analysis; type: functional, cell-based
In short: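 1321N1 astrocytoma cells stably expressing recombinant hP2Y6-R, trypsin/EDTA-detached, loaded with 1 µM Fluo-4/AM in HBSS (Ca2+/Mg2+) for 25 min at 37 °C, then de-esterified 25 min. Stirred suspension in a quartz cuvette, excitation 488 nm and emission 520 nm. Compound added, with UDP as control. Fmax from 0.1% Triton X-100 and Fmin from 50 mM EDTA; [Ca2+]i = Kd(F−Fmin)/(Fmax−F). Two experiments in duplicate.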

[7] = target: T3, Ectonucleotide pyrophosphatase/phosphodiesterase family member 1 (Homo sapiens) (UniProt P22413); assay: Inhibition of human NPP1-mediated UDP hydrolysis at 100 uM after 2 hrs relative to UDP-treated control
T3 sequence (whole entry): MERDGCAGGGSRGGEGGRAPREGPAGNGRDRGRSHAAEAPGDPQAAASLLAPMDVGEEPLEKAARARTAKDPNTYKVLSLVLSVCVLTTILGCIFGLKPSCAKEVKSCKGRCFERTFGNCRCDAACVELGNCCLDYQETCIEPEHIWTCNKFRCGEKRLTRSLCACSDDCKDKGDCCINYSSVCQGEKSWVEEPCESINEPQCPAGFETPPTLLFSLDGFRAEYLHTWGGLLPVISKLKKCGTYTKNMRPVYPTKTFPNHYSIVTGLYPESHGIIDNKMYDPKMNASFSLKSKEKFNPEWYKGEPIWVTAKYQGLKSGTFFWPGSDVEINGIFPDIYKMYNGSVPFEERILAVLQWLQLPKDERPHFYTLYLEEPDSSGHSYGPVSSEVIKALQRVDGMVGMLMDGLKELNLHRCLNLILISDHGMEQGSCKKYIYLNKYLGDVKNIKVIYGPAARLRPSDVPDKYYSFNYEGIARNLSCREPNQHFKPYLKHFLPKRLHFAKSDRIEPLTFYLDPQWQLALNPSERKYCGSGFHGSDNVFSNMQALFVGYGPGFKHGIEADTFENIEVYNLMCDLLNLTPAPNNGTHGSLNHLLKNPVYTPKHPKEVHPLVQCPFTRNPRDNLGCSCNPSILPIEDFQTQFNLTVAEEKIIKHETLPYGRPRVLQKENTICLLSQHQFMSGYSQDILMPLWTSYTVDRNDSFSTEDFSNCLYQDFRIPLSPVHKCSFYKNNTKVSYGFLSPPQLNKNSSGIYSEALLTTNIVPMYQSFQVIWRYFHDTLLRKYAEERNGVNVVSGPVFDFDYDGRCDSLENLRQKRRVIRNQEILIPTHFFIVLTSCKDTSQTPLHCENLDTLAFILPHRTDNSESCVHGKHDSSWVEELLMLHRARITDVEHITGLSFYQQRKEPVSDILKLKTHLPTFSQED
In short: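 21.44 µg hNPP1 extract pre-incubated 3 min at 37 °C in 1 mM CaCl2, 140 mM NaCl, 5 mM KCl and 50 mM Tris, pH 8.5. Reaction started with compound and UDP, each 100 µM final. Stopped after 2 h with ice-cold perchloric acid, neutralized with KOH, then HPLC. Compared with UDP-only reference samples. Mean ± S.D. of three experiments.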

[8] = target: T4, Ectonucleotide pyrophosphatase/phosphodiesterase family member 3 (Homo sapiens) (UniProt O14638); assay: Inhibition of human NPP3-mediated UDP hydrolysis at 100 uM after 3 hrs relative to UDP-treated control
T4 sequence (whole entry): T2 sequence (O14638 whole entry)

[9] = target: T5, NPP1 (ectonucleotide pyrophosphatase/phosphodiesterase family member 1) (Homo sapiens, UniProt P22413); assay: Drug metabolism assessed as human NPP1-mediated compound hydrolysis at 100 uM after 2 hrs by HPLC analysis relative to UDP-treated control; type: ADME; conditions: human NPP1 enzyme, read-out: Drug metabolism; in short: as §3
T5 sequence (P22413 whole entry): T3 sequence (whole entry)

T1 sequence (Q15077 whole entry): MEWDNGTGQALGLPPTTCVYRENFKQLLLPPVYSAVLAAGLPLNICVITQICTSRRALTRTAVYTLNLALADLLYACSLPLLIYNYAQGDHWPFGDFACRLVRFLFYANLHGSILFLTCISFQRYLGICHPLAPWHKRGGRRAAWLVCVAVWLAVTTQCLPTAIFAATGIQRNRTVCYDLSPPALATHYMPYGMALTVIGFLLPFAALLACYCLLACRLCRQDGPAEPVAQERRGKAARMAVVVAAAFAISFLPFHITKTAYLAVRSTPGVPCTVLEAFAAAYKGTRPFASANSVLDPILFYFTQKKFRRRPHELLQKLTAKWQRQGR

SMILES	Activity (P2Y purinoceptor 6 [1])	inhibition (P2Y purinoceptor 6 [2])	Activity (P2Y purinoceptor 6 [3])	inhibition (P2Y purinoceptor 6 [4])	also measured
O=c1[nH]c(=O)n([C@H]2C[C@H](O)[C@@H](COP(=O)(O)CP(=O)(O)O)O2)cc1F	Active	inactive	–	–	–
O=c1[nH]c(=O)n([C@H]2C[C@H](OP(=O)(O)O)[C@@H](COP(=O)(O)O)O2)cc1F	Active	inactive	–	–	–
COc1cn([C@@H]2O[C@H](COP(=O)(O)C(Cl)(Cl)P(=O)(O)O)[C@@H](O)[C@H]2O)c(=O)[nH]c1=O	–	inactive	Active	Active	–
O=c1[nH]c(=O)n([C@@H]2O[C@H](COP(=O)(O)CP(=O)(O)O)[C@@H](O)[C@H]2O)cc1F	–	–	Active	–	–
COc1cn([C@@H]2O[C@H](COP(=O)(O)C(F)(F)P(=O)(O)O)[C@@H](O)[C@H]2O)c(=O)[nH]c1=O	Active	inactive	Active	40%	–
O=c1ccn([C@@H]2O[C@H](COP(=O)(O)CS(=O)(=O)O)[C@@H](O)[C@H]2O)c(=O)[nH]1	–	–	–	inactive	metabolised at 3 h, 100 µM [5]: 13.5%; Activity (P2Y purinoceptor 6 [6]): inactive; inhibition [7]: 26.7%; inhibition [8]: 12.2%; metabolised at 2 h, 100 µM [9]: 9.5%
O=c1[nH]c(=O)n([C@H]2C[C@H](O)[C@@H](COP(=O)(O)C(F)(F)P(=O)(O)O)O2)cc1F	inactive	inactive	–	–	–
Cn1c(=O)ccn([C@@H]2O[C@H](COP(=O)(O)CP(=O)(O)O)[C@@H](O)[C@H]2O)c1=O	–	–	inactive	inactive	–
O=c1[nH]c(=O)n([C@@H]2O[C@H](COP(=O)(O)OS(=O)(=O)O)[C@@H](O)[C@H]2O)cc1F	–	–	–	–	metabolised at 3 h, 100 µM [5]: 44.4%; metabolised at 2 h, 100 µM [9]: 18.9%
